Measured values from ChEMBL document CHEMBL1123346, “Pyrimidinones. 3. N-substituted 6-phenylpyrimidinones and pyrimidinediones with diuretic/hypotensive and antiinflammatory activity” (J Med Chem, 1986).

What was measured:
[1] = system: Rattus norvegicus; assay: Compound was tested for urinary volume excretion in conscious rat at the dose of 100 mg/kg expressed as urinary excretion in treated rats/urinary excretion in control rats; format: ADME, organism-based, Urine; design: dose 100 mg/kg; details: in vivo
How it was run: (§1)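 Male rats (~160 g) fasted 24 h, water withheld 1.5 h; oral gavage of compound (0.3-100 mg/kg) in 25 mL/kg saline with 0.5% carboxymethylcellulose; 5 h urine collection in metabolism cages. Urine volume, Na+ and K+ (flame photometry) expressed as treated/control excretion ratio.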

[2] = Sodium salt excretion in conscious rat at the dose of 1.0 mg/kg expressed as urinary excretion in treated rats/urinary excretion in control rats; format: ADME, organism-based, Urine; design: dose 1 mg/kg; details: in vivo; how it was run: as §1
[3] = Potassium salt excretion in conscious rat at the dose of 1.0 mg/kg expressed as urinary excretion in treated rats/urinary excretion in control rats; format: ADME, organism-based, Urine; design: dose 1 mg/kg; details: in vivo; how it was run: as §1
[4] = system: Rattus norvegicus; assay: Compound was tested for urinary volume excretion in conscious rat at the dose of 10 mg/kg expressed as urinary excretion in treated rats/urinary excretion in control rats; format: ADME, organism-based, Urine; design: dose 10 mg/kg; details: in vivo; how it was run: as §1
[5] = Sodium salt excretion in conscious rat at the dose of 100 mg/kg expressed as urinary excretion in treated rats/urinary excretion in control rats; format: ADME, organism-based, Urine; design: dose 100 mg/kg; details: in vivo; how it was run: as §1
[6] = Sodium salt excretion in conscious rat at the dose of 10 mg/kg expressed as urinary excretion in treated rats/urinary excretion in control rats; format: ADME, organism-based, Urine; design: dose 10 mg/kg; details: in vivo; how it was run: as §1
[7] = Potassium salt excretion in conscious rat at the dose of 10 mg/kg expressed as urinary excretion in treated rats/urinary excretion in control rats; format: ADME, organism-based, Urine; design: dose 10 mg/kg; details: in vivo; how it was run: as §1
[8] = Potassium salt excretion in conscious rat at the dose of 30 mg/kg expressed as urinary excretion in treated rats/urinary excretion in control rats; format: ADME, organism-based, Urine; design: dose 30 mg/kg; details: in vivo; how it was run: as §1
[9] = system: Rattus norvegicus; assay: Compound was tested for urinary volume excretion in conscious rat at the dose of 1.0 mg/kg expressed as urinary excretion in treated rats/urinary excretion in control rats; format: ADME, organism-based, Urine; design: dose 1 mg/kg; details: in vivo; how it was run: as §1
[10] = system: Rattus norvegicus; assay: Compound was tested for urinary volume excretion in conscious rat at the dose of 30 mg/kg expressed as urinary excretion in treated rats/urinary excretion in control rats; format: ADME, organism-based, Urine; design: dose 30 mg/kg; details: in vivo; how it was run: as §1
[11] = system: Rattus norvegicus; assay: Blood pressure change in rats after oral administration of 50 mg/kg dose after 4 hours; format: functional
How it was run: (§2)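 Restrained female Sprague–Dawley rats with indwelling aortic cannulas exteriorized at the nape; direct arterial pressure via transducer, mean pressure by electrical integration of phasic pressure. Readings before and 4 and 24 h after oral dosing (carboxymethylcellulose suspension, 10 mL/kg). Value is change in mean arterial pressure, averaged over two animals.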

[12] = system: Rattus norvegicus; assay: Inhibition of RPAR administered perorally at 100 mg/kg dose; format: functional; details: route oral
How it was run: (§3)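 Male Wistar rats (180-200 g), 5-10/group, dosed orally (water with Tween-80 suspension) 1 h before iv sensitization with 1 mg bovine serum albumin; 24-h fasted. 60 min later subplantar challenge with 200 µg anti-BSA in left hindpaw. Paw swelling by mercury displacement plethysmography at 2 h post-challenge.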

[13] = Potassium salt excretion in conscious rat at the dose of 100 mg/kg expressed as urinary excretion in treated rats/urinary excretion in control rats; format: ADME, organism-based, Urine; design: dose 100 mg/kg; details: in vivo; how it was run: as §1
[14] = organism: Rattus norvegicus; assay: Diuretic activity in rats; format: functional, Urine
How it was run: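 Male rats (~160 g) fasted 24 h, water withheld 1.5 h, both withheld during test. Gavage 25 mL/kg 0.9% saline with 0.5% carboxymethylcellulose containing compound at 40 mg/kg; urine collected 5 h in metabolism cages. Two-stage test, T/C urine volume per stage; active if product of stage T/Cs ≥3.34.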

[15] = system: Rattus norvegicus; assay: Compound was tested for urinary volume excretion in conscious rat at the dose of 0.3 mg/kg expressed as urinary excretion in treated rats/urinary excretion in control rats; format: ADME, organism-based, Urine; design: dose 0.3 mg/kg; details: in vivo; how it was run: as §1
[16] = Potassium salt excretion in conscious rat at the dose of 3.0 mg/kg expressed as urinary excretion in treated rats/urinary excretion in control rats; format: ADME, organism-based, Urine; design: dose 3 mg/kg; details: in vivo; how it was run: as §1
[17] = Potassium salt excretion in conscious rat at the dose of 0.3 mg/kg expressed as urinary excretion in treated rats/urinary excretion in control rats; format: ADME, organism-based, Urine; design: dose 0.3 mg/kg; details: in vivo; how it was run: as §1
[18] = Sodium salt excretion in conscious rat at the dose of 0.3 mg/kg expressed as urinary excretion in treated rats/urinary excretion in control rats; format: ADME, organism-based, Urine; design: dose 0.3 mg/kg; details: in vivo; how it was run: as §1
[19] = system: Rattus norvegicus; assay: Inhibition of RPAR administered perorally at 50 mg/kg dose; format: functional; details: route oral; how it was run: as §3
[20] = Sodium salt excretion in conscious rat at the dose of 3.0 mg/kg expressed as urinary excretion in treated rats/urinary excretion in control rats; format: ADME, organism-based, Urine; design: dose 3 mg/kg; details: in vivo; how it was run: as §1
[21] = system: Rattus norvegicus; assay: Blood pressure change in rats after oral administration of 50 mg/kg dose after 24 hours; format: functional; how it was run: as §2
[22] = system: Rattus norvegicus; assay: Compound was tested for urinary volume excretion in conscious rat at the dose of 3.0 mg/kg expressed as urinary excretion in treated rats/urinary excretion in control rats; format: ADME, organism-based, Urine; design: dose 3 mg/kg; details: in vivo; how it was run: as §1
[23] = Sodium salt excretion in conscious rat at the dose of 30 mg/kg expressed as urinary excretion in treated rats/urinary excretion in control rats; format: ADME, organism-based, Urine; design: dose 30 mg/kg; details: in vivo; how it was run: as §1
[24] = system: Rattus norvegicus; assay: Inhibition of RPAR administered perorally at 25 mg/kg dose; format: functional; details: route oral; how it was run: as §3

Oc1nc(O)c(Br)c(-c2ccccc2)n1
Urinary volume [1]: 2.1 | Na+ excretion [2]: 1.2 | K+ excretion [3]: 1 | Urinary volume [4]: 1.2 | Na+ excretion [5]: 1.9 | Na+ excretion [6]: 1.2 | K+ excretion [7]: 0.9 | K+ excretion [8]: 1.2 | Urinary volume [9]: 1 | Urinary volume [10]: 1.5 | MABP change [11]: 6 mmHg | inhibition in vivo at 100 mg/kg [12]: 58% | K+ excretion [13]: 1.8 | Diuretic activity [14]: 3.53 | Urinary volume [15]: 0.9 | K+ excretion [16]: 1 | K+ excretion [17]: 1 | Na+ excretion [18]: 1.2 | inhibition in vivo at 50 mg/kg [19]: 46% | Na+ excretion [20]: 1 | MABP change [21]: 5 mmHg | Urinary volume [22]: 1.1 | Na+ excretion [23]: 1.4

Nc1nc(=O)c(Br)c(-c2ccccc2)[nH]1 [BROPIRIMINE]
Urinary volume [1]: 2.7 | Na+ excretion [2]: 1.3 | K+ excretion [3]: 1 | Urinary volume [4]: 2.5 | Na+ excretion [5]: 2.8 | Na+ excretion [6]: 2.3 | K+ excretion [7]: 1.3 | K+ excretion [8]: 1.5 | Urinary volume [9]: 1.2 | Urinary volume [10]: 2.6 | inhibition in vivo at 25 mg/kg [24]: 13% | MABP change [11]: 0 mmHg | inhibition in vivo at 100 mg/kg [12]: 44% | K+ excretion [13]: 1.3 | Diuretic activity [14]: 7.41 | Urinary volume [15]: 1.1 | K+ excretion [16]: 1.1 | K+ excretion [17]: 1.1 | Na+ excretion [18]: 1.1 | inhibition in vivo at 50 mg/kg [19]: 31% | Na+ excretion [20]: 1.5 | MABP change [21]: -22 mmHg | Urinary volume [22]: 1.3 | Na+ excretion [23]: 2.9

C=CCn1c(N)nc(-c2ccccc2)c(I)c1=O
MABP change [11]: -6 mmHg | Diuretic activity [14]: 5.09 | MABP change [21]: -10 mmHg

Cn1c(=O)cc(-c2ccccc2)[nH]c1=O
MABP change [11]: 0 mmHg | MABP change [21]: 6 mmHg

Oc1nc(O)c(I)c(-c2ccccc2)n1
MABP change [11]: 7 mmHg | inhibition in vivo at 100 mg/kg [12]: 48% | Diuretic activity [14]: 5.43 | inhibition in vivo at 50 mg/kg [19]: 41% | MABP change [21]: 11 mmHg

Cn1c(-c2ccccc2)c(Cl)c(=O)[nH]c1=O
Urinary volume [1]: 1.6 | Na+ excretion [2]: 1.1 | K+ excretion [3]: 1.2 | Urinary volume [4]: 1.1 | Na+ excretion [5]: 1.6 | Na+ excretion [6]: 1.1 | K+ excretion [7]: 1.3 | K+ excretion [8]: 1.7 | Urinary volume [9]: 0.9 | Urinary volume [10]: 1.6 | MABP change [11]: 2 mmHg | K+ excretion [13]: 1.9 | Diuretic activity [14]: 3.49 | Urinary volume [15]: 0.9 | K+ excretion [16]: 1.1 | K+ excretion [17]: 0.9 | Na+ excretion [18]: 1.1 | Na+ excretion [20]: 0.9 | MABP change [21]: 2 mmHg | Urinary volume [22]: 0.8 | Na+ excretion [23]: 1.6

Cn1c(=O)[nH]c(-c2ccccc2)c(Br)c1=O
MABP change [11]: -1 mmHg | MABP change [21]: 6 mmHg

Cn1c(-c2ccccc2)c(I)c(=O)[nH]c1=O
inhibition in vivo at 25 mg/kg [24]: 33% | MABP change [11]: 15 mmHg | inhibition in vivo at 100 mg/kg [12]: 73% | inhibition in vivo at 50 mg/kg [19]: 44% | MABP change [21]: -1 mmHg

Cn1c(-c2ccccc2)c(Br)c(=O)[nH]c1=O
inhibition in vivo at 25 mg/kg [24]: 22% | MABP change [11]: 1 mmHg | inhibition in vivo at 100 mg/kg [12]: 57% | inhibition in vivo at 50 mg/kg [19]: 43% | MABP change [21]: 1 mmHg

Cn1c(-c2ccccc2)cc(=O)[nH]c1=O
inhibition in vivo at 25 mg/kg [24]: 27% | MABP change [11]: 4 mmHg | inhibition in vivo at 100 mg/kg [12]: 79% | inhibition in vivo at 50 mg/kg [19]: 47% | MABP change [21]: 6 mmHg

CN(C)c1nc(O)c(Br)c(-c2ccccc2)n1
MABP change [11]: 1 mmHg | MABP change [21]: 2 mmHg

Cn1c(-c2ccccc2)c(Br)c(=O)n(C)c1=O
inhibition in vivo at 100 mg/kg [12]: 59% | inhibition in vivo at 50 mg/kg [19]: 36%

CC(=O)Nc1nc(O)c(I)c(-c2ccccc2)n1
MABP change [11]: 3 mmHg | MABP change [21]: 9 mmHg
